Key:
[1] = Half life in human plasma at 1 uM by LC-MS/MS analysis; format: ADME, cell-free
Summary of the method: (§1)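 Samples were incubated in phosphate buffer or human plasma and analysed by LC-MS/MS in product ion scan mode. Analyte concentration was monitored over incubation time. The slope of ln(concentration) versus time gave the first-order degradation rate constant k, and t1/2 was calculated from k. Ketoprofen ethyl ester served as a reference to confirm that the plasma batch was enzymatically active.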

[2] = Half life in PBS at 1 uM by LC-MS/MS analysis; format: physicochemical; summary of the method: as §1
[3] = target: T1, ATP-dependent translocase ABCB1 (Homo sapiens, UniProt P08183); assay: Inhibition of P-gp in human K562/DOX cells assessed as drug level causing 50% increase in nuclear pirarubicin concentration incubated for 30 mins by spectroflurometry; format: cell-based; conditions: read-out: I0.5
T1 sequence (P08183 whole entry): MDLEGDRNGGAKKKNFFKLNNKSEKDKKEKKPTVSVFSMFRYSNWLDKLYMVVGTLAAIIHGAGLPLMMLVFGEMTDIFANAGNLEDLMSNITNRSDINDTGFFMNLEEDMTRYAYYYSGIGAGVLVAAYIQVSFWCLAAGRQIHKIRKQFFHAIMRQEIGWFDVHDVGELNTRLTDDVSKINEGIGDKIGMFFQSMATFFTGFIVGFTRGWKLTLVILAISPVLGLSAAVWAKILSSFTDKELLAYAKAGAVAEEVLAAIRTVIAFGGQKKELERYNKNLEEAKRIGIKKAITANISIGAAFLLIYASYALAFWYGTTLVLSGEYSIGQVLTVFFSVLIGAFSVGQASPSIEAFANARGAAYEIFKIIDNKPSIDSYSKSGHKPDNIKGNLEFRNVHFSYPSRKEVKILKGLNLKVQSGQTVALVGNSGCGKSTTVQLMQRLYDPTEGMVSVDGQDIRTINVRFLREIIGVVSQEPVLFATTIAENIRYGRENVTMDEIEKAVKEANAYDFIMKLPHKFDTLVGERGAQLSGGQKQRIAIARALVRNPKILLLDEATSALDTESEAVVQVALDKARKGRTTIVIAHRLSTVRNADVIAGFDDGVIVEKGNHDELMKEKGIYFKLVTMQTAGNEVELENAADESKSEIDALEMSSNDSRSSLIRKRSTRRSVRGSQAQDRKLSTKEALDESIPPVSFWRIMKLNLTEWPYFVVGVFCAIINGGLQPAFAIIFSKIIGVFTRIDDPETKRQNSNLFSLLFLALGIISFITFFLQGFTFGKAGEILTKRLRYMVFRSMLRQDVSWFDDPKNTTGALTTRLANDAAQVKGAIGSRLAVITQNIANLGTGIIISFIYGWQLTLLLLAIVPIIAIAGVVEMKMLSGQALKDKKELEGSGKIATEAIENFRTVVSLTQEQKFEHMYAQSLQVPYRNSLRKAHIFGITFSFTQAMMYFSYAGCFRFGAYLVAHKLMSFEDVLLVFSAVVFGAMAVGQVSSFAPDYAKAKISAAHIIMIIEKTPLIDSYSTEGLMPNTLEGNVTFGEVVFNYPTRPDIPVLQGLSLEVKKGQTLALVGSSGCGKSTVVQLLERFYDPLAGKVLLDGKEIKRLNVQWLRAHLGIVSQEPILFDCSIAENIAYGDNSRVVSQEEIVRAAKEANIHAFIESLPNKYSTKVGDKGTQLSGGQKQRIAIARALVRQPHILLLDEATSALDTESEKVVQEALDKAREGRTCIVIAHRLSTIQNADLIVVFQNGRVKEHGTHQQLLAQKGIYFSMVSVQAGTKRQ
Summary of the method: (§2)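 Pirarubicin uptake into nuclei was measured in P-gp-overexpressing, doxorubicin-resistant K562/DOX cells. [I]0.5 is the modulator concentration giving a half-maximal increase (α = 0.5) in nuclear pirarubicin concentration. αmax is the maximum increase obtainable in resistant cells. Mean ± SE of three independent experiments.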

[4] = target: T1, ATP-dependent translocase ABCB1; assay: Inhibition of P-gp in human K562/DOX cells assessed as drug level causing maximum increase in nuclear pirarubicin concentration incubated for 30 mins by spectroflurometry relative to control; format: cell-based; conditions: 0.5 h; summary of the method: as §2

SMILES	half-life at 1 µM [1]	half-life at 1 µM [2]	IC50 [3]	Alpha max [4]
COc1cc(/C=C/C(=O)OCCCCCN(C)CCCCCOC(=O)c2cc(OC)c(OC)c(OC)c2)cc(OC)c1OC	> 4 h	> 4 h		
COc1cc(/C=C/C(=O)OCCCCCN(C)CCCOC(=O)c2cc(OC)c(OC)c(OC)c2)cc(OC)c1OC	> 4 h	> 4 h		
CCOC(=O)C(C)c1cccc(C(=O)c2ccccc2)c1 (stereo unspecified)	1.78 h			
COc1cc(/C=C/C(=O)OCCN(C)CCCCCCCOC(=O)c2cc(OC)c(OC)c(OC)c2)cc(OC)c1OC	> 4 h	> 4 h	0.07 µM	0.79
COc1cc(/C=C/C(=O)OCCCCCCCN(C)CCOC(=O)c2c3ccccc3cc3ccccc23)cc(OC)c1OC	> 4 h	> 4 h	0.02 µM	0.98
COc1cc(/C=C/C(=O)OCCCCCCN(C)CCCOC(=O)c2cc(OC)c(OC)c(OC)c2)cc(OC)c1OC	> 4 h	> 4 h	0.24 µM	0.9
COc1cc(/C=C/C(=O)OCCCCCN(C)CCCCOC(=O)c2cc(OC)c(OC)c(OC)c2)cc(OC)c1OC	> 4 h	> 4 h	0.1 µM	0.94
COc1cc(/C=C/C(=O)OCCCCCCN(C)CCCOC(=O)c2c3ccccc3cc3ccccc23)cc(OC)c1OC	> 4 h	> 4 h	0.03 µM	0.99
COc1cc(/C=C/C(=O)OCCN(C)CCCCCCOC(=O)c2cc(OC)c(OC)c(OC)c2)cc(OC)c1OC	> 4 h	> 4 h	0.46 µM	0.91
COc1cc(/C=C/C(=O)OCCCCN(C)CCCCCOC(=O)c2c3ccccc3cc3ccccc23)cc(OC)c1OC	> 4 h	> 4 h	0.04 µM	0.94
COc1cc(/C=C/C(=O)OCCCN(C)CCCCCCOC(=O)c2c3ccccc3cc3ccccc23)cc(OC)c1OC	> 4 h	> 4 h	0.04 µM	0.92
COc1cc(/C=C/C(=O)OCCCCCN(C)CCCCOC(=O)c2c3ccccc3cc3ccccc23)cc(OC)c1OC	> 4 h	> 4 h	0.03 µM	0.99
COc1cc(/C=C/C(=O)OCCCCCCN(C)CCOC(=O)c2cc(OC)c(OC)c(OC)c2)cc(OC)c1OC	> 4 h	> 4 h	0.19 µM	0.77
COc1cc(/C=C/C(=O)OCCCCCCN(C)CCOC(=O)c2c3ccccc3cc3ccccc23)cc(OC)c1OC	> 4 h	> 4 h	0.04 µM	0.94
COc1cc(/C=C/C(=O)OCCCCCCCN(C)CCOC(=O)c2cc(OC)c(OC)c(OC)c2)cc(OC)c1OC	> 4 h	> 4 h	0.04 µM	0.99
COc1cc(/C=C/C(=O)OCCN(C)CCCCCCCOC(=O)c2c3ccccc3cc3ccccc23)cc(OC)c1OC	> 4 h	> 4 h	0.17 µM	0.88
COc1cc(/C=C/C(=O)OCCN(C)CCCCCCOC(=O)c2c3ccccc3cc3ccccc23)cc(OC)c1OC	> 4 h	> 4 h	0.2 µM	0.79

Reference: ChEMBL document CHEMBL4393665 (Eur J Med Chem, 2019)
